Bioassay records: PubChem BioAssay, several laboratories
Sampled rows, rich in hits. Any-hit rate of the full collection: about 9.6%.
PTEN del growth – suppresses growth of cells with PTEN deletion; HCT116 PTEN-null viability, CellTiter-Glo, 60 h; hits give low values; viability, % at 10 µM; hit rate 1.2% among 140,000; AID 827;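 active = viability at or below a set limit, 4 SD under the median of all tested compounds, cut at about 3.7% in these data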;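 also: PTEN knockout HCT116 line with beta catenin targeted HCT116 as companion control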
bCat KO growth – beta-catenin-lacking colon tumor cell growth suppression; HCT116 beta-catenin knockout viability, CellTiter-Glo, 60 h; hits give low values; viability, % at 10 µM; hit rate 1.5% among 140,000;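 active = viability at or under a set limit, the compound median less 4 SD, cut at about 6% in these data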;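 also: 0% = Hyamine 1622 control at 20 µM and 100% = untreated cell control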
TNAP inh hiacc – blocks human TNAP under high phosphate acceptor concentration; purified TNAP, CDP-star luminescence, 1 M DEA; inhibition, % at 20 µM; hit rate 0.03% among 200,000; AID 1135; P05186;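 active = over 50% inhibition of tissue-nonspecific alkaline phosphatase at 20 µM in the single-dose screen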;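 also: plate controls were DMSO wells for no effect and EDTA-quenched wells as full inhibition for full effect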
Target sequence (P05186 whole entry, looked up): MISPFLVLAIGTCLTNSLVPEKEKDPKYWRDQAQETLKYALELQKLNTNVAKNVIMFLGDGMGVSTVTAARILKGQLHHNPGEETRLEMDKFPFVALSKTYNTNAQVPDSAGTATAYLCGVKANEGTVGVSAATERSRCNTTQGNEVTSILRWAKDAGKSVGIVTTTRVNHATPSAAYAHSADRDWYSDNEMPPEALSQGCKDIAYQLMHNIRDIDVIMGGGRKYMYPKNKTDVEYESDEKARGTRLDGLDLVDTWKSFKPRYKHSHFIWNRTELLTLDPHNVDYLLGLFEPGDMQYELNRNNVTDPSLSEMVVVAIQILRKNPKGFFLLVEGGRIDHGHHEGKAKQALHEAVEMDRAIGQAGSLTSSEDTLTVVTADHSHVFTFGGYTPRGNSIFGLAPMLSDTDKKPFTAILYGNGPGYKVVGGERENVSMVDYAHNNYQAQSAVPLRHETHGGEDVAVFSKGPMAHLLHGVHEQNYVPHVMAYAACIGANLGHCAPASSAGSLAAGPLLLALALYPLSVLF
TNAP act hi DEA – increases human TNAP activity under high phosphate acceptor concentration. P05186. purified TNAP, CDP-star luminescence, 1 M DEA, 30 min; hits give high values; 0 = EDTA background, 1 = DMSO-only activity. activation factor at 20 µM. 200,000 tested, under 10 active;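 active = activation factor at least 2 at 20 µM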
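Measured by: Luminescent substrate turnover signal | Test system: Human TNAP | Input: TNAP 1/800 final | Dosing: 20 µM single point | Schedule: 30 min, room temperature | Controls: EDTA wells as negative control, DMSO wells as positive control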
TNAP inh no acc – inhibitors of human TNAP without phosphate acceptor; hit rate 0.26% among 200,000; inhibition, % at 20 µM; purified TNAP, CDP-star luminescence, 30 min; P05186;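 active = tissue-nonspecific alkaline phosphatase inhibition above about 50% at 20 µM in the single-dose screen, limit read from the data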;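 also: 0% = DMSO negative control and 100% = EDTA positive control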
Lmaj promast – Leishmania major promastigote growth inhibition. Leishmania major promastigotes, resazurin fluorescence viability. inhibition, % at 10 µM. hit rate 9% among 200,000; in the data active = inhibition above about 50%;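 also: promastigotes grown with compound for 44 hours at 28 °C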
* = called active by the depositor.

Results for C=C(C)CN(CC)C(=O)CCc1nnc(CCc2c[nH]c3ccccc23)o1 ?
TNAP inh hiacc: -6; TNAP act hi DEA: 1.1; TNAP inh no acc: -2; Lmaj promast: 3

How did O=C(Cc1ccc(Cl)cc1)N/N=C/c1c(Cl)cccc1Cl do in these assays?
PTEN del growth: 93; bCat KO growth: 90; TNAP inh hiacc: -6; TNAP act hi DEA: 1.1; TNAP inh no acc: 1; Lmaj promast: 72*

How did COc1ccccc1C1(CC(=O)Nc2nccs2)CCOC(C(C)C)C1 (stereo unspecified) do in these assays?
PTEN del growth: 69; bCat KO growth: 70; TNAP inh hiacc: -3; TNAP act hi DEA: 1; TNAP inh no acc: -8; Lmaj promast: 85*

How did CCc1ccccc1NC(=S)N(Cc1cccc(C)c1)c1cccnc1 do in these assays?
TNAP inh hiacc: 2; TNAP act hi DEA: 1; TNAP inh no acc: -4; Lmaj promast: 22

What do the screens show for `CCCCN(CC)C(=S)Nc1ccc2nc(N3CCN(C)CC3)cc(C)c2c1`?
TNAP inh hiacc: 2; TNAP act hi DEA: 1; TNAP inh no acc: 5; Lmaj promast: 53*

What do the screens show for `O=C1c2ccccc2C(=O)N1/N=C/c1ccc(Oc2ccc([N+](=O)[O-])cn2)cc1`?
TNAP inh hiacc: 0; TNAP act hi DEA: 1; TNAP inh no acc: -6; Lmaj promast: -4

Results for CC(C)c1ccc(NC(=O)N2CCCC2C(=O)Nc2ccc(-n3cnnn3)cc2)cc1 (stereo unspecified) ?
TNAP inh hiacc: -6; TNAP act hi DEA: 1.1; TNAP inh no acc: -10; Lmaj promast: 66*

Results for Cc1cc(Cn2ccnc2)c(C)cc1Cn1ccnc1 ?
PTEN del growth: 85; bCat KO growth: 86; TNAP inh hiacc: -4; TNAP act hi DEA: 1; TNAP inh no acc: -2; Lmaj promast: 98*

Results for O=C(c1ccccc1)N1CCN(S(=O)(=O)c2cccc(NS(=O)(=O)c3ccccc3)c2)CC1 ?
TNAP inh hiacc: -2; TNAP act hi DEA: 1; TNAP inh no acc: 4; Lmaj promast: 2

How did COc1ccc(C(=O)NCc2ccccc2)cc1S(=O)(=O)N1CCCc2ccccc21 do in these assays?
PTEN del growth: 62; bCat KO growth: 70; TNAP inh hiacc: 1; TNAP act hi DEA: 1; TNAP inh no acc: -4; Lmaj promast: 61*

How did O=C(CSC1=Nc2ccccc2C2CC=NN12)Nc1ccc2c(c1)OCO2 (stereo unspecified) do in these assays?
TNAP inh hiacc: -6; TNAP act hi DEA: 1.1; TNAP inh no acc: -13; Lmaj promast: 55*

What do the screens show for `Cc1cc(C)n(C(=O)CCCn2nc(C)c([N+](=O)[O-])c2C)n1`?
TNAP inh hiacc: -4; TNAP act hi DEA: 1; TNAP inh no acc: -4; Lmaj promast: 22

Results for CCn1c(C)nc2cc(C(=O)N/N=C/c3ccccc3)ccc21 ?
TNAP inh hiacc: -2; TNAP act hi DEA: 1; TNAP inh no acc: -11; Lmaj promast: -5

Results for C=CCN(Cc1nc(-c2cc(OC)ccc2OC)oc1C)C1CCS(=O)(=O)C1 (stereo unspecified) ?
TNAP inh hiacc: 1; TNAP act hi DEA: 1; TNAP inh no acc: -1; Lmaj promast: 26

How did COc1ccccc1NS(=O)(=O)c1cc(NC(=O)CCNC(C)=O)ccc1C do in these assays?
TNAP inh hiacc: 0; TNAP act hi DEA: 1; TNAP inh no acc: 7; Lmaj promast: -7

How did CSc1ccccc1C(=O)Nc1ccccc1C(=O)NC(C)C do in these assays?
TNAP inh hiacc: 3; TNAP act hi DEA: 1; TNAP inh no acc: -4; Lmaj promast: 3

Results for COC(=O)CN1C(c2ccc(OC)cc2)=Nc2ccc(Cl)cc2C1c1ccccc1 (stereo unspecified) ?
PTEN del growth: 63; bCat KO growth: 68; TNAP inh hiacc: -5; TNAP act hi DEA: 1; TNAP inh no acc: -5; Lmaj promast: 45

Results for Cc1nc(N2CCN(Cc3ccccc3)CC2)nc2c1CCC2 ?
TNAP inh hiacc: -6; TNAP act hi DEA: 1.1; TNAP inh no acc: -9; Lmaj promast: 15

Results for CC1CCCC(C)N1C(=O)COc1ccc(C(=O)N/N=C/c2ccc(C(=O)O)cc2)cc1 (stereo unspecified) ?
TNAP inh hiacc: -3; TNAP act hi DEA: 1; TNAP inh no acc: -11; Lmaj promast: -10

How did COCCN1CCC(CNCc2cn[nH]c2-c2ccc(C)c(C)c2)C1 (stereo unspecified) do in these assays?
TNAP inh hiacc: -1; TNAP act hi DEA: 1; TNAP inh no acc: 5; Lmaj promast: 3

What do the screens show for `O=C(NNC(=O)C1CCN(Cc2cccc(F)c2)CC1)c1cccc(Cl)c1`?
PTEN del growth: 98; bCat KO growth: 98; TNAP inh hiacc: -2; TNAP act hi DEA: 1; TNAP inh no acc: -41; Lmaj promast: 64*

What do the screens show for `NNc1nc(N)c2c(n1)-c1ccccc1CC21CCCC1`?
PTEN del growth: 83; bCat KO growth: 86; TNAP inh hiacc: 0; TNAP act hi DEA: 1; TNAP inh no acc: -4; Lmaj promast: 100*

What do the screens show for `Cc1ccc(C(=O)COC(=O)c2cn3ccccc3n2)cc1`?
TNAP inh hiacc: -3; TNAP act hi DEA: 1; TNAP inh no acc: -2; Lmaj promast: 3

Results for CCCCC(=O)c1c(O)c2ccccc2oc1=O ?
PTEN del growth: 97; bCat KO growth: 96; TNAP inh hiacc: -4; TNAP act hi DEA: 1; TNAP inh no acc: -12; Lmaj promast: -1

What do the screens show for `CC(C(=O)OCC(=O)c1cccc([N+](=O)[O-])c1)N1C(=O)C2C3CCC(C3)C2C1=O` (stereo unspecified)?
PTEN del growth: 103; bCat KO growth: 97; TNAP inh hiacc: 2; TNAP act hi DEA: 1; TNAP inh no acc: -6; Lmaj promast: 10

Results for CCOC(=O)c1c(NC(=O)CSC2=NN3CCCC(=O)N=C3S2)sc2c1CCCCC2 ?
PTEN del growth: 48; bCat KO growth: 45; TNAP inh hiacc: -5; TNAP act hi DEA: 1.1; TNAP inh no acc: -6; Lmaj promast: -1

Results for CCOC(Cn1cc(C)c(=O)[nH]c1=O)OCC ?
TNAP inh hiacc: -2; TNAP act hi DEA: 1; TNAP inh no acc: -9; Lmaj promast: -6

What do the screens show for `O=C(Nc1nnc(-c2ccc(Cl)s2)o1)C1CC1`?
TNAP inh hiacc: -2; TNAP act hi DEA: 1; TNAP inh no acc: -7; Lmaj promast: 61*

How did CC(C)C(NC(=O)c1ccccc1)C(=O)OCc1cc([N+](=O)[O-])cc2c1OCOC2 (stereo unspecified) do in these assays?
PTEN del growth: 69; bCat KO growth: 73; TNAP inh hiacc: 1; TNAP act hi DEA: 1; TNAP inh no acc: -10; Lmaj promast: 4

What do the screens show for `CC(C)=C1C2CCC1C(C(=O)Nc1cc(C)cc(C)c1)C2C(=O)O` (stereo unspecified)?
TNAP inh hiacc: 0; TNAP act hi DEA: 1; TNAP inh no acc: -2; Lmaj promast: 13
